# Published values gathered from unrelated publications.
# Protocols differ between the studies behind these lines.
# Effect on: metabolic stability
# Species: human
Structure (SMILES),system,setting,half-life
C[C@]12CC[C@H]3[C@@H](CC=C4CC(O)CC[C@@]43CO)[C@@H]1CCC2O (stereo partly drawn),liver microsomes,,73.6 min
CNC(C)Cc1ccc2nonc2c1 (stereo not drawn),liver microsomes,0.5 µM,> 150 min
COc1ccc([C@@]23Oc4cc(OC)cc(OC)c4[C@@]24N=C(C2CC2)N[C@@]4(O)[C@H](C(=O)N(C)OC)[C@H]3c2ccccc2)cc1,liver microsomes,"1 µM, pH 7.4",18.3 min
CC[C@H](C)[C@H](NC(=O)[C@H](CC(=O)O)NC(=O)[C@H](CS)NC(=O)[C@H](CCCCN)NC(=O)[C@H](CS)NC(=O)[C@H](CCSC)NC(=O)[C@@H]1CCCN1C(=O)[C@H](CCC(N)=O)NC(=O)[C@@H]1CCCN1C(=O)[C@H](CCCNC(=N)N)NC(=O)[C@H](CCCNC(=N)N)NC(=O)[C@H](CCCNC(=N)N)NC(=O)[C@H](CCCNC(=N)N)NC(=O)[C@H](CCC(N)=O)NC(=O)[C@H](CCCNC(=N)N)NC(=O)[C@H](CCCNC(=N)N)NC(=O)[C@H](CCCCN)NC(=O)[C@H](CCCCN)NC(=O)[C@H](CCCNC(=N)N)NC(=O)CN)C(=O)N[C@@H](CC(C)C)C(=O)N[C@@H](CCCCN)C(=O)N[C@@H](C)C(=O)O,liver microsomes,1 µM,6 min
CONC(=O)[C@H]1[C@@H](O)[C@@]2(O)c3c(OC)cc(OC)cc3O[C@@]2(c2ccc(OC)cc2)[C@@H]1c1ccccc1,liver microsomes,,120 min
C[C@]12CC[C@H]3[C@@H](CCC4=CC(=O)CC[C@@]43C)[C@@H]1CC[C@@H]2O,hepatocytes,1 µM,6.51 min
CNC(C)Cc1ccc2nsnc2c1 (stereo not drawn),liver microsomes,0.5 µM,53 min
CC(C)C[C@H](NC(=O)[C@H](Cc1ccccc1)NC(=O)[C@H](Cc1ccccc1)NC(=O)Cc1ccc(-c2ccccc2)cc1)C(=O)N[C@@H](CCCCN)C(=O)N[C@@H](CCCNC(=N)N)C(=O)N[C@H](C(=O)N[C@@H](Cc1c[nH]c2ccccc12)C(=O)N[C@@H](CCCCN)C(=O)N[C@@H](CCCNC(=N)N)C(=O)O)C(C)C,liver microsomes,1 µM,22.8 min
C[C@]12CC[C@H]3[C@@H](CCC4=CC(=O)CC[C@@]43C)[C@@H]1CC[C@@H]2O,liver microsomes,"10 µM, pH 7.4",19.3 min
